# Data reported in ChEMBL document CHEMBL5653631, “A Potent and Selective ULK1 Inhibitor Suppresses Autophagy and Sensitizes Cancer Cells to Nutrient Stress” (iScience, 2018).
# How the values were obtained:
# [1] = molecular target: T1, Beta-adrenergic receptor kinase 1 (Homo sapiens) (UniProt P25098); test: Inhibition of human recombinant BARK1 at 40 nM related to control ULK1
# T1 sequence (whole entry): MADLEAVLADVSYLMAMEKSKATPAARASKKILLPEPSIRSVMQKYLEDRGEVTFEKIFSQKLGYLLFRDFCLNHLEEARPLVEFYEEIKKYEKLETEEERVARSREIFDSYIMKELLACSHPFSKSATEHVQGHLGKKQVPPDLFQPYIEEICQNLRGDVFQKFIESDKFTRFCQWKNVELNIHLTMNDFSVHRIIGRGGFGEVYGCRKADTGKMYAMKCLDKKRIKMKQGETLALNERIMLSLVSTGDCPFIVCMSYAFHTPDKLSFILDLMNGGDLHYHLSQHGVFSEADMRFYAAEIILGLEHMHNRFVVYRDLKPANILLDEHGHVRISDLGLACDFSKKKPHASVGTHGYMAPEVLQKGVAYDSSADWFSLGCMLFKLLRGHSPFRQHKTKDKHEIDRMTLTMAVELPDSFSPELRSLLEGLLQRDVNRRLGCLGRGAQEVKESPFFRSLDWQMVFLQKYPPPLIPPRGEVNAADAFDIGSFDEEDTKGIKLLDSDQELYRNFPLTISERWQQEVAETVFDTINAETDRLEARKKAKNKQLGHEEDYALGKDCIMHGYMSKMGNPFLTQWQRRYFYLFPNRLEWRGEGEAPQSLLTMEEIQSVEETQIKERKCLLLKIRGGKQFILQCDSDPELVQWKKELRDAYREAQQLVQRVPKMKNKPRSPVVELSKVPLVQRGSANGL
# Summary of the method: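 Radiometric activity assays in a panel of 327 human recombinant kinases, each run in duplicate at one inhibitor concentration. Activity remaining is expressed as percent of vehicle control, and percent inhibition is calculated as 100% minus percent activity remaining.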
# [2] = molecular target: T2, Ephrin type-A receptor 1 (Homo sapiens) (UniProt P21709); test: Inhibition of human recombinant EphA1 at 40 nM related to control ULK1
# T2 sequence (whole entry): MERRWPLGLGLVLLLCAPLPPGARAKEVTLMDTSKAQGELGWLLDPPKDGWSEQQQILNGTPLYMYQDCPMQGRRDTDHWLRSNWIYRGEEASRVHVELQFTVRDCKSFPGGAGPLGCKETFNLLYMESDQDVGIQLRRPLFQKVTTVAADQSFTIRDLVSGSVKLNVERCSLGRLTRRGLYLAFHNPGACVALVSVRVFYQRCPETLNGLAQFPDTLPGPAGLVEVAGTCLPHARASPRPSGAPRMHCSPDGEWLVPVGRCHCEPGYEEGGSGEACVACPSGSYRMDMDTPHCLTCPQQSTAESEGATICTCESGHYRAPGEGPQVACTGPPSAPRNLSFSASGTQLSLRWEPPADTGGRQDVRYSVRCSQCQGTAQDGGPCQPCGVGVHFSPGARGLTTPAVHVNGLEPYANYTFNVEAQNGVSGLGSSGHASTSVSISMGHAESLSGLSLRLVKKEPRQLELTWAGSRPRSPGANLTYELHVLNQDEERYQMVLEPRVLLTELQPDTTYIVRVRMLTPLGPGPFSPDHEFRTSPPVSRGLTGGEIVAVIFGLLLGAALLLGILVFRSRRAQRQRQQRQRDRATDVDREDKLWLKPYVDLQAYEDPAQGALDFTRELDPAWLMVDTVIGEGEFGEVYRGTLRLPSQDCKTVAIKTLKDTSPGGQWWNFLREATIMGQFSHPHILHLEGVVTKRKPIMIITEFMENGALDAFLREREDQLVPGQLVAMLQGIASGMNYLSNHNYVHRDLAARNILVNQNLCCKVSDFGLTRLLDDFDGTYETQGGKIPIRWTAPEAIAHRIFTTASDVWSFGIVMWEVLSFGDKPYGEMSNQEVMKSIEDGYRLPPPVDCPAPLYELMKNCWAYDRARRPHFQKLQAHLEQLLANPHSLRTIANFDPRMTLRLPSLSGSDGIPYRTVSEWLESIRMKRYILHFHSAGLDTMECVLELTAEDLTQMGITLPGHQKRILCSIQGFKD
# [3] = molecular target: Protein kinase C beta type (Homo sapiens) (UniProt P05771); test: Inhibition of human recombinant PKCb at 40 nM in presence of ATP by radiometric assay relative to control
# [4] = molecular target: Dual specificity mitogen-activated protein kinase kinase 1 (Homo sapiens) (UniProt Q02750); test: Inhibition of human recombinant MAP2K1 at 40 nM related to control ULK1
# [5] = molecular target: T3, cAMP-dependent protein kinase catalytic subunit PRKX (Homo sapiens) (UniProt P51817); test: Inhibition of human recombinant PRKX at 500 nM in presence of ATP by radiometric assay relative to control
# T3 sequence (whole entry): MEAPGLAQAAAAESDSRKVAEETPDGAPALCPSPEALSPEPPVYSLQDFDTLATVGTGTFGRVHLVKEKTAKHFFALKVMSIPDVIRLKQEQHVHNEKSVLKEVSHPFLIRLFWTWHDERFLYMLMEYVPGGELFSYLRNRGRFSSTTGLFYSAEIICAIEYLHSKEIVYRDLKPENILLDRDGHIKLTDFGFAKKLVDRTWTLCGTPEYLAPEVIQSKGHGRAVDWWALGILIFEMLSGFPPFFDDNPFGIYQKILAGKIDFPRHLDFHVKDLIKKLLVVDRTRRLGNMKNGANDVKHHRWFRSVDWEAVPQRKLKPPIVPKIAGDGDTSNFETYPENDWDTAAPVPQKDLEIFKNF
# [6] = molecular target: Mitogen-activated protein kinase 9 (Homo sapiens) (UniProt P45984); test: Inhibition of human recombinant JNK2 at 500 nM in presence of ATP by radiometric assay relative to control
# [7] = molecular target: Fibroblast growth factor receptor 4 (Homo sapiens) (UniProt P22455); test: Inhibition of human recombinant FGFR4 at 500 nM in presence of ATP by radiometric assay relative to control
# [8] = molecular target: Vascular endothelial growth factor receptor 1 (Homo sapiens) (UniProt P17948); test: Inhibition of human recombinant FLT1 at 500 nM related to control ULK1
# [9] = molecular target: Fibroblast growth factor receptor 1 (Homo sapiens) (UniProt P11362); test: Inhibition of human recombinant FGFR1 at 15 nM in presence of ATP by radiometric assay relative to control
# [10] = molecular target: Protein-tyrosine kinase 6 (Homo sapiens) (UniProt Q13882); test: Inhibition of human recombinant BRK at 15 nM in presence of ATP by radiometric assay relative to control
# Summary of the method: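 Part of a radiometric in vitro activity panel of 327 recombinant human kinases. Each kinase was tested in duplicate at one inhibitor concentration. Activity remaining was expressed as a percentage of the vehicle control, and percent inhibition was taken as 100 minus that value.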
# [11] = molecular target: Serine/threonine-protein kinase D2 (Homo sapiens) (UniProt Q9BZL6); test: Inhibition of human recombinant PKD2 at 15 nM in presence of ATP by radiometric assay relative to control
# [12] = molecular target: SRSF protein kinase 3 (Homo sapiens) (UniProt Q9UPE1); test: Inhibition of human recombinant MSSK1 at 15 nM related to control ULK1
# SRSF protein kinase 3 (Homo sapiens), sequence (Q9UPE1 whole entry): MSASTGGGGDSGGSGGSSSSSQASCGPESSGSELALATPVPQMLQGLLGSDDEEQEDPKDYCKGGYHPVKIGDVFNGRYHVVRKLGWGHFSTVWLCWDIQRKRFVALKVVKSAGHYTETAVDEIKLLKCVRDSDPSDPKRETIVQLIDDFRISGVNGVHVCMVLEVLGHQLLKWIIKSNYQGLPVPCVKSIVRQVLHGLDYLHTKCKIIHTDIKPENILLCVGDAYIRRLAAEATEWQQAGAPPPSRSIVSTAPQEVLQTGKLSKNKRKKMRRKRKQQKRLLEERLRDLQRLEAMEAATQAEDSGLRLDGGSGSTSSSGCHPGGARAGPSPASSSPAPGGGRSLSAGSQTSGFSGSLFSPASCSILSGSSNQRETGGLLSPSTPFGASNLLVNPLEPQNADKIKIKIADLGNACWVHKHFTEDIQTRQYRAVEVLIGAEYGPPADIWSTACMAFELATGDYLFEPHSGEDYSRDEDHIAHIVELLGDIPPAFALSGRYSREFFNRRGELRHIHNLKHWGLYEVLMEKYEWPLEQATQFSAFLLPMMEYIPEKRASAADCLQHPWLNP
# Protein kinase C beta type (Homo sapiens), sequence (P05771 2-671 limits assumed): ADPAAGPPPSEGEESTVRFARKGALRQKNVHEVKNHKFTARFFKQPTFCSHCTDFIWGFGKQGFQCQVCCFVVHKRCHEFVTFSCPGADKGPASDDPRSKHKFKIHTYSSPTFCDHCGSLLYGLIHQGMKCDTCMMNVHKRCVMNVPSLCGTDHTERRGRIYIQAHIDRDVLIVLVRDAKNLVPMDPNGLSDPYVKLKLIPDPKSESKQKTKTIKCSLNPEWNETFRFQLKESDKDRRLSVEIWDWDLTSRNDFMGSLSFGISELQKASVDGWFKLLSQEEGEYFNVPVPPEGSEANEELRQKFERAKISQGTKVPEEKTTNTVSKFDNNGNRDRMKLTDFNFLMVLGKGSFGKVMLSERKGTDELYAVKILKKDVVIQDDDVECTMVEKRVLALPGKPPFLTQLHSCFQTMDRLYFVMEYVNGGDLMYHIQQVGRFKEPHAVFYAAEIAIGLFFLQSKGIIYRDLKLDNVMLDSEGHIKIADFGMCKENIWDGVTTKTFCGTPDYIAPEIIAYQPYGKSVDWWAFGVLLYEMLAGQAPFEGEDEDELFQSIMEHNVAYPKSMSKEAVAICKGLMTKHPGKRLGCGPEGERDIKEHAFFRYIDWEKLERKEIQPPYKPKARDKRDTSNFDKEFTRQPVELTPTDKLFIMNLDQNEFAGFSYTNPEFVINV
# Dual specificity mitogen-activated protein kinase kinase 1 (Homo sapiens), sequence (Q02750 whole entry): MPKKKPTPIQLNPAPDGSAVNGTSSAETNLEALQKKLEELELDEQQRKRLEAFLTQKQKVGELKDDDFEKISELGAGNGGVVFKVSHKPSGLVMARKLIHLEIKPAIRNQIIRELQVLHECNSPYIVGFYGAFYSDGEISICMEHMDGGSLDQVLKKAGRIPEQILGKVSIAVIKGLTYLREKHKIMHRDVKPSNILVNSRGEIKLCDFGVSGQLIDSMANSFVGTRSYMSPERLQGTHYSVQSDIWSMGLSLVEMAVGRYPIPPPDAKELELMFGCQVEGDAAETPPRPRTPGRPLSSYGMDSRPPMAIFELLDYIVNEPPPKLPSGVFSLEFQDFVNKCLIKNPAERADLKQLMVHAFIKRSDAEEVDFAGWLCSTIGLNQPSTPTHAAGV
# Fibroblast growth factor receptor 4 (Homo sapiens), sequence (P22455 22-802 limits assumed): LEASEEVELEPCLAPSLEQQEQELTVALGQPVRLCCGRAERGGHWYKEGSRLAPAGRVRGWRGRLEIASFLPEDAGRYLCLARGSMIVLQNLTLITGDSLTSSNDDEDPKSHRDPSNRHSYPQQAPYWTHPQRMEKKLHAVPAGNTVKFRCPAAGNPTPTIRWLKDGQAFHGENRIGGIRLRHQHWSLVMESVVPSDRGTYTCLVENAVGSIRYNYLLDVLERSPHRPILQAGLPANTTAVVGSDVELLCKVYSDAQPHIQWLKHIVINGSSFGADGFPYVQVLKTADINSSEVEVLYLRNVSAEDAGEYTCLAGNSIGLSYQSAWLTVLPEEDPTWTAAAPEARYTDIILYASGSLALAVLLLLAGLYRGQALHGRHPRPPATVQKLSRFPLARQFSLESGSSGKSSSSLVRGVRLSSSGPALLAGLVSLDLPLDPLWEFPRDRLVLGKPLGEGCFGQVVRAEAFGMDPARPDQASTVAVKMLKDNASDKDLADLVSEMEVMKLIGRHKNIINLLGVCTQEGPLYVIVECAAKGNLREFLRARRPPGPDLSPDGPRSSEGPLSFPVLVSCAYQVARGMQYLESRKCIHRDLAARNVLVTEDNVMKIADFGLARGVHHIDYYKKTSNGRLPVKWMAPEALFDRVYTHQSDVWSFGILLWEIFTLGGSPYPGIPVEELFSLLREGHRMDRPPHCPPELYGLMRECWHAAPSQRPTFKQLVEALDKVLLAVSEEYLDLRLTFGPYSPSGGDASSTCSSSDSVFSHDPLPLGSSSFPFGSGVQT
# Vascular endothelial growth factor receptor 1 (Homo sapiens), sequence (P17948 whole entry): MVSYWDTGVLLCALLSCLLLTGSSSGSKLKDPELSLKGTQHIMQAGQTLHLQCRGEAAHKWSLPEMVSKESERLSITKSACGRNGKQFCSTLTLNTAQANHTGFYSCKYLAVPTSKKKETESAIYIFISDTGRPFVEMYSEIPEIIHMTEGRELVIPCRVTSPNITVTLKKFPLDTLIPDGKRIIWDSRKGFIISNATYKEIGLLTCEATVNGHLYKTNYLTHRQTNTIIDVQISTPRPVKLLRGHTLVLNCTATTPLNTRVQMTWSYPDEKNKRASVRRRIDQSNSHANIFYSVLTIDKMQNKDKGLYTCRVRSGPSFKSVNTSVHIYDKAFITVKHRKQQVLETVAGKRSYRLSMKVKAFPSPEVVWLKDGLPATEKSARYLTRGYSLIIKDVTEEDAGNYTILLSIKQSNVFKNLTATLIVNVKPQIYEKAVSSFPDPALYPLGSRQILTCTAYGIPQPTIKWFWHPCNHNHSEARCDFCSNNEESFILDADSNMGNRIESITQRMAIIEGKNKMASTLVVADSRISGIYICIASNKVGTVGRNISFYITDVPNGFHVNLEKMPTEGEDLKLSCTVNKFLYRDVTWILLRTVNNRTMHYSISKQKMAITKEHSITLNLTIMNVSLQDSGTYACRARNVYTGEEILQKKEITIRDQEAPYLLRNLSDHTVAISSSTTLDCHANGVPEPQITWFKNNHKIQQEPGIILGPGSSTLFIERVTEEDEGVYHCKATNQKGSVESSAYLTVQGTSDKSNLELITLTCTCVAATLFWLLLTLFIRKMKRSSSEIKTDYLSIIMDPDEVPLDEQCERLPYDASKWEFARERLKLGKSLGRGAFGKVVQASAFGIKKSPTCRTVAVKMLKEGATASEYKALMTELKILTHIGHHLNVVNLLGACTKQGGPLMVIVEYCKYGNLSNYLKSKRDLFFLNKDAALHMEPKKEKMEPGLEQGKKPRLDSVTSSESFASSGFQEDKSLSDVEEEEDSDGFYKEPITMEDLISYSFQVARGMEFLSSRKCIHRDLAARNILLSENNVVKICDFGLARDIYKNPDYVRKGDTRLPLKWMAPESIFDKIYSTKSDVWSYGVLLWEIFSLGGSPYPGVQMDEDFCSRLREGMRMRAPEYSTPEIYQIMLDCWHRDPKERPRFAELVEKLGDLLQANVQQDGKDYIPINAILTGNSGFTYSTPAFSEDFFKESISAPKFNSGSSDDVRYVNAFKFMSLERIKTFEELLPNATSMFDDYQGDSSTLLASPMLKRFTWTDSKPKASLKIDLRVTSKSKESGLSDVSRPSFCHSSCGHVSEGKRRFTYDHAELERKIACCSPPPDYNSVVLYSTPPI
# Mitogen-activated protein kinase 9 (Homo sapiens), sequence (P45984 whole entry, looked up): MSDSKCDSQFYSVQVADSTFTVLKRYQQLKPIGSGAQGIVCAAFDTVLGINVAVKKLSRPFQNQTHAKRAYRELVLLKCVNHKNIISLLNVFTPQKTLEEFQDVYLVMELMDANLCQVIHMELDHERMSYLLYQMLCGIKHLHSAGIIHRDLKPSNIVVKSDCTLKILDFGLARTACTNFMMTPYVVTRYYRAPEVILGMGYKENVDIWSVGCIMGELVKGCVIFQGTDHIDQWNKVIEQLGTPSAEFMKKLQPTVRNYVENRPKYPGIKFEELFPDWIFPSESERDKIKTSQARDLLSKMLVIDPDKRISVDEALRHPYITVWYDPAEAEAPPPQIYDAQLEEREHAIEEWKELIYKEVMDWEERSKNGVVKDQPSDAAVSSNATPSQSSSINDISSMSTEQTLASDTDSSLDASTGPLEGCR
# Fibroblast growth factor receptor 1 (Homo sapiens), sequence (P11362 22-822 limits assumed): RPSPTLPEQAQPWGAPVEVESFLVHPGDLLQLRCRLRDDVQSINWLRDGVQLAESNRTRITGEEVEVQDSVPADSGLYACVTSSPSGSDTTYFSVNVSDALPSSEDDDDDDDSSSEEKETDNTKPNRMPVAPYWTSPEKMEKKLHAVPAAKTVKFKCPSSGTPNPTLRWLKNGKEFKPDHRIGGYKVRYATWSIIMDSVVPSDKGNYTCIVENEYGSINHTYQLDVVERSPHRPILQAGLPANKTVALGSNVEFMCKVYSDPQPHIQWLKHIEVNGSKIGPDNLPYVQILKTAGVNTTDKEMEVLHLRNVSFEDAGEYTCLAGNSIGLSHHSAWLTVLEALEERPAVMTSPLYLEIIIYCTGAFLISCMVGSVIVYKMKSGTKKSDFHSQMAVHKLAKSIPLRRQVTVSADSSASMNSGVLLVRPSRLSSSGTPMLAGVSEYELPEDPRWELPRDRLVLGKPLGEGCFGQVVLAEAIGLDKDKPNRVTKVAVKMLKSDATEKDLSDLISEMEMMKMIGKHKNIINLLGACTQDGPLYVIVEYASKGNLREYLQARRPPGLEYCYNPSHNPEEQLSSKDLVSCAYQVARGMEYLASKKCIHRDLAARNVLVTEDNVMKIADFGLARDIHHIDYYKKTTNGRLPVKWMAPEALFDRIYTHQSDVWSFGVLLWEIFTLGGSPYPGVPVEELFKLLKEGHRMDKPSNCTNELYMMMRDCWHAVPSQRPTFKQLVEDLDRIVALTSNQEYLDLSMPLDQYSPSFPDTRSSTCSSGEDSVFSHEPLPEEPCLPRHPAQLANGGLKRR
smiles,measurement,setting,value
O=C(N[C@@H](C1CC1)C(F)(F)F)c1cc(-c2cnn3cc(-c4ccc(F)cc4)cnc23)cs1,fold change (FC),[1],0.04
same,fold change (FC),[2],0
same,inhibition,[3],3%
same,fold change (FC),[4],0
CNC(=O)c1ccccc1Oc1nc(Nc2cc(OC)c(OC)c(OC)c2)ncc1Br,inhibition,[5],16%
same,inhibition,[6],0%
same,inhibition,[7],10%
same,fold change (FC),[8],0.03
CC(C)[C@H](NC(=O)c1cc(-c2cnn3cc(-c4ccc(OCCN5CCCCC5)cc4)cnc23)cs1)C(F)(F)F,inhibition,[9],0%
same,inhibition,[10],8%
same,inhibition,[11],0%
same,fold change (FC),[12],0
